Experimental findings from ChEMBL document CHEMBL3045225, “Vapor-phase toxicity of Derris scandens Benth.-derived constituents against four stored-product pests” (2011) are described below.

Usually mortality stands for the percentage killed. The LC50 is the concentration that kills 50% of the test population.

For test [1], the system named is Callosobruchus chinensis. The test can be described thus: Insecticidal activity against 3 to 8 days old Callosobruchus chinensis assessed as mortality at 1 ug/mL measured after 48 hr by fumigation assay. Format: functional. A digest of the protocol:
(§1)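 Adults from Directorate of Maize Research lab cultures, 20 per sealed 100 mL PVC container. Acetone solutions (0.1-1.0 μg/mL) applied to filter paper, air-dried 5 min, fixed inside lid; acetone-only controls. Held at 28 ± 2 °C, 65 ± 5% RH. Death confirmed by paintbrush probing; counted every 24 h to 72 h. Five replicates per treatment; three runs on different dates.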

For test [2], the system named is Callosobruchus chinensis. The test can be described thus: Insecticidal activity against 3 to 8 days old Callosobruchus chinensis assessed as mortality at 1 ug/mL measured after 24 hr by fumigation assay. The test is classed as functional. In a few lines: as §1
In test [3] the test system is Tribolium castaneum. As to the kind of experiment: Insecticidal activity against 3 to 8 days old Tribolium castaneum (red flour beetle) assessed as mortality measured after 24 hr by fumigation assay. The test is classed as functional. A digest of the protocol:
as §1

Test [4] has as its system Tribolium castaneum. As to the kind of experiment: Insecticidal activity against 3 to 8 days old Tribolium castaneum (red flour beetle) assessed as mortality at 1 ug/mL measured after 72 hr by fumigation assay. Format: functional. In a few lines:
as §1

Test [5] relates to Tribolium castaneum. As to the kind of experiment: Insecticidal activity against 3 to 8 days old Tribolium castaneum (red flour beetle) assessed as mortality at 1 ug/mL measured after 48/ hr by fumigation assay. The test is classed as functional. In a few lines:
as §1

Test [6] concerns Tribolium castaneum. The test can be described thus: Insecticidal activity against 3 to 8 days old Tribolium castaneum (red flour beetle) assessed as mortality at 1 ug/mL measured after 24 hr by fumigation assay. Format: functional. A digest of the protocol:
as §1

Test [7] concerns Rhyzopertha dominica. As to the kind of experiment: Insecticidal activity against 3 to 8 days old Rhyzopertha dominica assessed as mortality measured after 24 hr by fumigation assay. Format: functional. In a few lines:
as §1

Test [8] concerns Rhyzopertha dominica. The test can be described thus: Insecticidal activity against 3 to 8 days old Rhyzopertha dominica assessed as mortality at 1 ug/mL measured after 72 hr by fumigation assay. The test is classed as functional. In a few lines:
as §1

The test system of test [9] is Rhyzopertha dominica. As to the kind of experiment: Insecticidal activity against 3 to 8 days old Rhyzopertha dominica assessed as mortality at 1 ug/mL measured after 48 hr by fumigation assay. The test is classed as functional. A digest of the protocol: as §1
In test [10] the test system is Rhyzopertha dominica. The test can be described thus: Insecticidal activity against 3 to 8 days old Rhyzopertha dominica assessed as mortality at 1 ug/mL measured after 24 hr by fumigation assay. The test is classed as functional. A digest of the protocol:
as §1

Test [11] relates to Sitophilus oryzae. The test can be described thus: Insecticidal activity against 3 to 8 days old Sitophilus oryzae (rice weevil) assessed as mortality measured after 72 hr by fumigation assay. Format: functional. A digest of the protocol: as §1
In test [12] the test system is Sitophilus oryzae. As to the kind of experiment: Insecticidal activity against 3 to 8 days old Sitophilus oryzae (rice weevil) assessed as mortality at 1 ug/mL measured after 72 hr by fumigation assay. Format: functional. A digest of the protocol: as §1
Test [13] relates to Sitophilus oryzae. The test can be described thus: Insecticidal activity against 3 to 8 days old Sitophilus oryzae (rice weevil) assessed as mortality at 1 ug/mL measured after 24 hr by fumigation assay. Format: functional. In a few lines:
as §1

The test system of test [14] is Callosobruchus chinensis. The test can be described thus: Insecticidal activity against 3 to 8 days old Callosobruchus chinensis assessed as mortality measured after 72 hr by fumigation assay. Format: functional. A digest of the protocol: as §1
Test [15] relates to Callosobruchus chinensis. The test can be described thus: Insecticidal activity against 3 to 8 days old Callosobruchus chinensis assessed as mortality at 1 ug/mL measured after 72 hr by fumigation assay. Format: functional. In a few lines:
as §1

The subject of test [16] is Sitophilus oryzae. As to the kind of experiment: Insecticidal activity against 3 to 8 days old Sitophilus oryzae (rice weevil) assessed as mortality at 1 ug/mL measured after 48 hr by fumigation assay. Format: functional. A digest of the protocol:
as §1

Test [17] relates to Tribolium castaneum. The test can be described thus: Insecticidal activity against 3 to 8 days old Tribolium castaneum (red flour beetle) assessed as mortality at 0.2 ug/mL measured within 24 hr by fumigation assay. Format: functional, organism-based. In a few lines: as §1

Converted amounts (≈) assume the structure as drawn. The source made the active and inactive calls. The calls are words filed in the database; no cut-off is given here.

In the case of `CC(C)=CCc1c2c(c(O)c3c(=O)cc(-c4ccc(O)cc4)oc13)C=CC(C)(C)O2` [LAXIFOLIN], the mortality at 1 µg/mL amounted to 93.2% in the test on Callosobruchus chinensis [1]; 88.8% in the test on Callosobruchus chinensis [2]; 100% in the test with Tribolium castaneum [4]; 94.6% in the test on Tribolium castaneum [5]; 92.3% in the test with Tribolium castaneum [6]; 92% in the test with Rhyzopertha dominica [8]. Also, the mortality at 1 µg/mL is 90.8% in the test on Rhyzopertha dominica [9]; 89.3% in the test with Rhyzopertha dominica [10]; 100% in the test on Sitophilus oryzae [12]; 100% in the test with Sitophilus oryzae [13]; 96.4% with Callosobruchus chinensis [15]. Also, the LC50 in the test on Tribolium castaneum [3] worked out at 0.34 µg/mL (≈ 0.841 µM); with Rhyzopertha dominica [7] it was 0.34 µg/mL (≈ 0.841 µM); in the test on Sitophilus oryzae [11], 0.2 µg/mL (≈ 0.494 µM); in the test with Callosobruchus chinensis [14] it was 0.39 µg/mL (≈ 0.964 µM).

With `COc1ccc(-c2c(O)c3c(OC)c(CC=C(C)C)c4c(c3oc2=O)C=CC(C)(C)O4)cc1` [SCANDENIN A], the mortality at 1 µg/mL with Callosobruchus chinensis [1] amounted to 81.4%; in the test on Callosobruchus chinensis [2], 79%; in the test on Tribolium castaneum [4], 63.8%; in the test with Tribolium castaneum [5], 60.8%; in the test with Tribolium castaneum [6], 58.2%; in the test on Rhyzopertha dominica [8] it was 67.8%. Further, the mortality at 1 µg/mL in the test on Rhyzopertha dominica [9] worked out at 64.2%; in the test on Rhyzopertha dominica [10], 60.6%; in the test on Sitophilus oryzae [12] it was 75.6%; in the test on Sitophilus oryzae [16], 72%; with Sitophilus oryzae [13], 69.4%; with Callosobruchus chinensis [15], 83%. The LC50 came to 0.82 µg/mL (≈ 1.83 µM) in the test on Tribolium castaneum [3], 0.82 µg/mL (≈ 1.83 µM) in the test with Rhyzopertha dominica [7], 0.76 µg/mL (≈ 1.69 µM) with Sitophilus oryzae [11] and 0.43 µg/mL (≈ 0.959 µM) in the test with Callosobruchus chinensis [14].

Regarding `C[C@@H]1O[C@@H](OC[C@H]2O[C@@H](Oc3cc(O)c4c(=O)c(-c5ccc(O)cc5)coc4c3)[C@H](O)[C@@H](O)[C@@H]2O)[C@H](O)[C@H](O)[C@H]1O` [SPHAEROBIOSIDE], the mortality at 1 µg/mL with Callosobruchus chinensis [2], in the test on Tribolium castaneum [4], in the test with Tribolium castaneum [6], in the test with Rhyzopertha dominica [8], with Rhyzopertha dominica [10] and with Sitophilus oryzae [12] was 100% each time. Also, the mortality at 1 µg/mL in the test with Sitophilus oryzae [13] and in the test with Callosobruchus chinensis [15] was 100% in each case. Besides, the outcome with Tribolium castaneum [17] was Active. Further, the LC50 with Tribolium castaneum [3] was 0.2 µg/mL (≈ 0.346 µM); in the test on Rhyzopertha dominica [7], 0.27 µg/mL (≈ 0.467 µM); in the test with Sitophilus oryzae [11], 0.18 µg/mL (≈ 0.311 µM); in the test on Callosobruchus chinensis [14] it was 0.21 µg/mL (≈ 0.363 µM).

With `COc1c(CC=C(C)C)c2c(c3occ(-c4ccc(O)cc4)c(=O)c13)C=CC(C)(C)O2` [SCANDINONE], the mortality at 1 µg/mL in the test on Callosobruchus chinensis [2], in the test on Tribolium castaneum [4], with Tribolium castaneum [6], with Rhyzopertha dominica [8], in the test with Rhyzopertha dominica [10] and in the test on Sitophilus oryzae [12] was 100% throughout. Besides, the mortality at 1 µg/mL with Sitophilus oryzae [13] and with Callosobruchus chinensis [15] was 100% throughout. Moreover, in the test with Tribolium castaneum [17], the result was Active. For the same compound, the LC50 was found to be 0.2 µg/mL (≈ 0.478 µM) in the test on Tribolium castaneum [3], 0.33 µg/mL (≈ 0.789 µM) in the test with Rhyzopertha dominica [7], 0.24 µg/mL (≈ 0.573 µM) in the test with Sitophilus oryzae [11] and 0.31 µg/mL (≈ 0.741 µM) with Callosobruchus chinensis [14].

With `CC(C)=CCc1cc(-c2coc3cc(O)c(CC=C(C)C)c(O)c3c2=O)ccc1O` [LUPALBIGENIN], the mortality at 1 µg/mL was found to be 100% with Callosobruchus chinensis [2]; 91% in the test on Tribolium castaneum [4]; 88.4% in the test on Tribolium castaneum [5]; 85.4% in the test with Tribolium castaneum [6]; 100% with Rhyzopertha dominica [8]; 94.6% with Rhyzopertha dominica [9]. Besides, the mortality at 1 µg/mL in the test on Rhyzopertha dominica [10] came to 93.4%; with Sitophilus oryzae [12], 100%; in the test with Sitophilus oryzae [13] it was 100%; in the test with Callosobruchus chinensis [15] it was 100%. In addition, the LC50 turned out to be 0.38 µg/mL (≈ 0.935 µM) with Tribolium castaneum [3], 0.29 µg/mL (≈ 0.713 µM) with Rhyzopertha dominica [7], 0.26 µg/mL (≈ 0.64 µM) with Sitophilus oryzae [11] and 0.23 µg/mL (≈ 0.566 µM) in the test with Callosobruchus chinensis [14].

`O=c1c(-c2ccc(O)cc2)coc2cc(O)cc(O)c12` [GENISTEIN]: the mortality at 1 µg/mL in the test on Callosobruchus chinensis [2], with Tribolium castaneum [4], with Tribolium castaneum [6], in the test with Rhyzopertha dominica [8], in the test with Rhyzopertha dominica [10] and with Sitophilus oryzae [12] was 100% in each case. In addition, the mortality at 1 µg/mL in the test with Sitophilus oryzae [13] and in the test with Callosobruchus chinensis [15] was 100% in each case. In addition, the result in the test on Tribolium castaneum [17] was Active. Besides, the 50% lethal concentration (LC50) is 0.18 µg/mL (≈ 0.666 µM) in the test on Tribolium castaneum [3], 0.28 µg/mL (≈ 1.04 µM) in the test on Rhyzopertha dominica [7], 0.31 µg/mL (≈ 1.15 µM) in the test on Sitophilus oryzae [11] and 0.17 µg/mL (≈ 0.629 µM) in the test on Callosobruchus chinensis [14].

As for `CC(C)=CCc1c2c(c3occ(-c4ccc(O)cc4)c(=O)c3c1O)C=CC(C)(C)O2` [OSAJIN], the mortality at 1 µg/mL in the test with Callosobruchus chinensis [2], in the test on Tribolium castaneum [4], in the test on Tribolium castaneum [6], in the test on Rhyzopertha dominica [8], in the test with Rhyzopertha dominica [10] and in the test with Sitophilus oryzae [12] was 100% throughout. Moreover, the mortality at 1 µg/mL in the test with Sitophilus oryzae [13] and in the test with Callosobruchus chinensis [15] was 100% each time. Moreover, in the test with Tribolium castaneum [17], the result was Active. Also, the LC50 with Tribolium castaneum [3] is 0.26 µg/mL (≈ 0.643 µM); in the test on Rhyzopertha dominica [7], 0.32 µg/mL (≈ 0.791 µM); with Sitophilus oryzae [11] it was 0.28 µg/mL (≈ 0.692 µM); in the test with Callosobruchus chinensis [14] it was 0.29 µg/mL (≈ 0.717 µM).

With `CC(C)=CCc1c2c(c(O)c3c(=O)c(-c4ccc(O)cc4)coc13)C=CC(C)(C)O2` [WARANGALONE], the mortality at 1 µg/mL in the test with Callosobruchus chinensis [1] stood at 29.1%; with Callosobruchus chinensis [2], 27.9%; in the test with Tribolium castaneum [4], 37.2%; in the test with Tribolium castaneum [5] it was 32.8%; with Tribolium castaneum [6], 30.7%; in the test on Rhyzopertha dominica [8], 21.8%. For the same compound, the mortality at 1 µg/mL was 18.6% with Rhyzopertha dominica [9]; 15.8% in the test on Rhyzopertha dominica [10]; 63.4% with Sitophilus oryzae [12]; 60% in the test with Sitophilus oryzae [16]; 50.1% with Sitophilus oryzae [13]; 31.4% with Callosobruchus chinensis [15]. In addition, the LC50 was over 1 µg/mL in the test on Tribolium castaneum [3], over 1 µg/mL in the test on Rhyzopertha dominica [7], 0.84 µg/mL (≈ 2.08 µM) with Sitophilus oryzae [11] and over 1 µg/mL in the test with Callosobruchus chinensis [14].

As to `COc1c(CC=C(C)C)c2c(c3oc(=O)c(-c4ccc(O)cc4)c(O)c13)C=CC(C)(C)O2` [SCANDENIN], the mortality at 1 µg/mL amounted to 56% with Callosobruchus chinensis [1]; 49.5% with Callosobruchus chinensis [2]; 32.2% with Tribolium castaneum [4]; 29.6% in the test with Tribolium castaneum [5]; 24.7% in the test with Tribolium castaneum [6]; 78.2% with Rhyzopertha dominica [8]. Moreover, the mortality at 1 µg/mL in the test on Rhyzopertha dominica [9] was determined as 75.8%; in the test on Rhyzopertha dominica [10], 72.3%; with Sitophilus oryzae [12] it was 85.4%; in the test with Sitophilus oryzae [16], 83.6%; in the test with Sitophilus oryzae [13], 82%; with Callosobruchus chinensis [15] it was 58.2%. The LC50 in the test with Tribolium castaneum [3] was over 1 µg/mL; with Rhyzopertha dominica [7], 0.74 µg/mL (≈ 1.7 µM); with Sitophilus oryzae [11], 0.45 µg/mL (≈ 1.04 µM); with Callosobruchus chinensis [14] it was 0.9 µg/mL (≈ 2.07 µM).
